From PubChem
Shown are actives, neighbours in structure and some others; about 1.5% of the full set was active somewhere.
EBI2 antag: blocks human EBI2 receptor beta-arrestin signaling | P32249 | EBI2 beta-arrestin recruitment, luminescence, 7a,25-OHC stimulated | inhibition, % at 5 µM | 360,000 tested, 0.81% active | AID 651636; in the data active = inhibition above about 38%;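 note: enzyme fragment complementation signal reports receptor beta-arrestin coupling in cells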
Target sequence (P32249 whole entry, looked up, the tested form may be a part): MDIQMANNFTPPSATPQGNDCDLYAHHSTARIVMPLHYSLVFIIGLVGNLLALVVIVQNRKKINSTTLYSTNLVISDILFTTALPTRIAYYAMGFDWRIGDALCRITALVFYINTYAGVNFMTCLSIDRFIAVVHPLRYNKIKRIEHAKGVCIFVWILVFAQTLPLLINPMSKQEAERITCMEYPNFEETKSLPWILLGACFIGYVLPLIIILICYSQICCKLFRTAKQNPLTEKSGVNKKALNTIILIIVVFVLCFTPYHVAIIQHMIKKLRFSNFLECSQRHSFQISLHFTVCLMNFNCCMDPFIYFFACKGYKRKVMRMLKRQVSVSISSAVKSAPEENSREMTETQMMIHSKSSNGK
APJ ag: agonists of human APJ apelin receptor; activation, % at 20 µM; P35414; 330,000 tested, 0.11% active; CHO-K1 APJ PathHunter beta-arrestin, luminescence; 0% DMSO wells, 100% apelin;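 active = activation more than six SD over the plate average, tested at 20 µM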
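Test system – PathHunter CHO-K1 APJ (AGTRL-1) beta-arrestin reporter cells · Input – 1000 cells/well · Compound – single test compound dose, 20 µM final, 1% DMSO · Times – compound stimulation 90 min at 25 °C, detection 60 min · Technique – beta-gal luminescence · Read-out basis – APJ–arrestin association signal · Control set – negative DMSO alone, positive Apelin-13 at 10 nM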
CCR6 antagonist: antagonists of human CCR6 receptor | P51684 | CHO-K1 CCR6 PathHunter beta-arrestin, luminescence, CCL20-stimulated | 340,000 tested, 0.49% active | inhibition, % at 20 µM;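 active = compounds whose inhibition of the agonist-driven luminescence signal at 20 µM reaches about 50%, limit read from the data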;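 note: cells stimulated with CCL20 at 14 nM final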
APJ antag: APJ receptor antagonism. inhibition, % at 20 µM. AID 2521. CHO-K1 APJ beta-arrestin complementation, luminescence. 330,000 tested, 0.32% active;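 active = inhibition above about 40% at 20 µM, limit read from the data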;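 note: cells challenged with 10 nM apelin-13 agonist together with compound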
CXCR6 block: CXCR6 (human) receptor inhibition; 360,000 tested, 0.36% active; O00574; inhibition, % at 20 µM; CHO-K1 PathHunter CXCR6 beta-arrestin, luminescence; AID 602244; in the data active = inhibition above about 34%, passing the limit was not always enough;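 note: antagonist mode with CXCL16 agonist at 10 nM final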
EBI2 conf: EBI2 (human) antagonism, single concentration confirmation; shares compounds with EBI2 antag; EBI2 beta-arrestin luminescence, 7a,25-OHC antagonism; inhibition, % at 5 µM; 2,400 tested, 29% active;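 active = inhibition of at least 50%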
EBI2 ag: counter-screen for EBI2 antagonists: EBI2 agonist activity | EBI2-expressing cells, agonist mode, luminescence, 60 min; 0% vehicle, 100% 7α,25-dihydroxycholesterol control | shares compounds with EBI2 antag | activation, % at 5 µM | 2,400 tested, under 10 active;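 active = activation of at least 50%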
bGal cs: beta-galactosidase inhibition counter-screen; shares compounds with EBI2 antag; purified beta-galactosidase, luminescent Galacton Star, 15 min; inhibition, % at 5 µM; 2,400 tested, 1% active; AID 652176;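 active = replicate-average signal at least 3 plate SD below neutral wells, shown as high inhibition, flagging enzyme-inhibiting false positives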;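 note: higher means stronger loss of beta-gal luminescence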
Large screens that a line does not name were inactive (follow-up assays come after a bar, where shown).

FC(F)C(F)(F)Oc1cccc(Nc2nccn3c(-c4cccc5cccnc45)cnc23)c1	EBI2 antag 47 (no result: APJ ag, CCR6 antagonist, APJ antag) | EBI2 conf inactive | EBI2 ag inactive | bGal cs inactive
COc1ccc([C@H]2CC(=O)C=C(c3ccc(Cl)c(F)c3)C2)cc1	EBI2 antag 51 | EBI2 conf 52 | EBI2 ag inactive | bGal cs inactive
CCOc1ccc(NC(=S)NNc2ccnc3cc(Cl)ccc23)cc1	none
N#C/C(=C/c1ccc(N2CCCCC2)o1)c1cccc(F)c1	none
O=[N+]([O-])c1ccc(N2CCN(C(=S)NCc3ccc(Cl)cc3)CC2)cc1	EBI2 antag 52 | EBI2 conf inactive | EBI2 ag inactive | bGal cs inactive
O=C(Nc1ccc2ccccc2n1)c1ccccc1Cl	none
CCN(CC)S(=O)(=O)c1ccc(N2CCN(C)CC2)c(NC(=O)c2cc(=O)c3ccccc3o2)c1	none
Cc1cc(NC(=O)OC2CCCCC2)ccc1[N+](=O)[O-]	none
COc1ccc(CCNC(=S)N2CCN(S(=O)(=O)c3ccc(C)cc3)CC2)cc1	EBI2 antag 52 | EBI2 conf inactive | EBI2 ag inactive | bGal cs inactive
CC(C)COC(=O)N1CC(O)CC1C(=O)O (stereo unspecified)	none
CCc1ccc2nc(Nc3nc(COC)cc(=O)[nH]3)nc(C)c2c1	none
O=C(Cn1nc(C(F)F)cc1C(F)F)NNC(=S)Nc1ccc(F)cc1	none
O=C(CSc1ccc(Br)cc1)Nc1ccccc1Oc1ccccc1	EBI2 antag 54 | EBI2 conf inactive | EBI2 ag inactive | bGal cs inactive
Cc1nn(-c2ccc(C(=O)N3CCN(S(=O)(=O)c4ccccc4C(F)(F)F)CC3)cc2)c(C)c1Cl	EBI2 antag 47 | EBI2 conf inactive | EBI2 ag inactive | bGal cs inactive
Clc1ccc(-c2nnnn2-c2ccc(Cl)c(Cl)c2)cc1Cl	EBI2 antag 49.3 | EBI2 conf inactive | EBI2 ag inactive | bGal cs inactive
Cc1cc(C)c2oc(C(=O)N3CCN(Cc4ccccc4)CC3)cc(=O)c2c1	EBI2 antag 58.2 | EBI2 conf inactive | EBI2 ag inactive | bGal cs inactive
COc1ccc(CN2CCN(C(=O)c3ccc(-c4ccccc4)cc3)CC2)c(OC)c1OC	EBI2 antag 68.4 | EBI2 conf inactive | EBI2 ag inactive | bGal cs inactive
CCOc1ccc(S(=O)(=O)N2CCN(C(=O)COc3ccc(Br)cc3)CC2)cc1	EBI2 antag 87.5 | EBI2 conf 80.5 | EBI2 ag inactive | bGal cs inactive
CCOC(=O)N1CCN(C(=O)/C=C/c2ccc(OC)cc2)CC1	EBI2 antag 89.6 | EBI2 conf 74.8 | EBI2 ag inactive | bGal cs inactive
Cc1ccc(-c2nnc(SCC(=O)NNC(=O)COc3ccccc3C)n2C)cc1	EBI2 antag 53 | EBI2 conf inactive | EBI2 ag inactive | bGal cs inactive
Cc1ccc(C(=O)NNC(=O)CSc2nnc(-c3ccncc3)n2C)cc1	none
CS/C(=C/[N+](=O)[O-])Nc1cccc2c1C(C)CC2(C)C (stereo unspecified)	none
COc1ccc(OC)c(S(=O)(=O)CC(O)COc2ccccc2Cl)c1 (stereo unspecified)	none
Cc1cccc2c(C(=O)N3CCN(c4ccccc4)CC3)cc(-c3ccncc3)nc12	EBI2 antag 46.9 | EBI2 conf inactive | EBI2 ag inactive | bGal cs inactive
O=C1[C@@H]2Cc3c([nH]c4ccccc34)C(c3cccc([N+](=O)[O-])c3)N2C(=O)CN1C1CCN(Cc2ccccc2)CC1 (stereo partly specified)	EBI2 antag 41.0 (no result: CCR6 antagonist) | EBI2 conf inactive | EBI2 ag inactive | bGal cs inactive
Cc1ccc(OCCNC(=O)c2ccc(C)cc2)cc1	EBI2 antag 40 | EBI2 conf inactive | EBI2 ag inactive | bGal cs inactive
CSc1cccc(NC(=O)CCc2ccccc2)c1	none
